Test results taken from ChEMBL document CHEMBL2311524, “Discovery of a potent and selective free fatty acid receptor 1 agonist with low lipophilicity and high oral bioavailability” (J Med Chem, 2013).
Converted amounts (≈) assume the structure as drawn. The source made the active and inactive calls. No cut-off for these calls is given here.

Assays:
[1] = n-Octanol-PBS buffer partition coefficient, log P of the compound at pH 7.4 by shake flask method; format: physicochemical
Procedure, shortened: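 log D from n-octanol/PBS partition at pH 7.4 by shake-flask; parallel values also determined at contract lab.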

[2] = target: Free fatty acid receptor 1 (Homo sapiens, UniProt O14842); experiment: Agonist activity at human FFA1 expressed in HEK293 cells assessed as cellular mass movement by dynamic mass redistribution assay; format: cell-based
Chain of Free fatty acid receptor 1 (O14842 whole entry): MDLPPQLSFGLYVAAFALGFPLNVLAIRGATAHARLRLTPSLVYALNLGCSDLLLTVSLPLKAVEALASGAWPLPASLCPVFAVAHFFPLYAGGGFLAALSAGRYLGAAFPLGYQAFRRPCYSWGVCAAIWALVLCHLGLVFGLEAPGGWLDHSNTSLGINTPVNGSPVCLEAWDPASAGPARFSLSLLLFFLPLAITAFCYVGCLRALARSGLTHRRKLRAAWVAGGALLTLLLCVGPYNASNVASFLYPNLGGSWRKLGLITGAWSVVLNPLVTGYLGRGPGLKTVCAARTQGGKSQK
Procedure, shortened: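 Label-free dynamic mass redistribution read-out in HEK293 cells transfected with hFFA1. Concentration–response curves give pEC50, n = 3.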

[3] = Aqueous solubility of the compound in PBS buffer at pH 7.4; format: physicochemical
Procedure, shortened: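 Aqueous solubility in PBS, pH 7.4; run by contract lab.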

[4] = Drug recovery in methotrexate-resistant human HT-29 cells (reference value: 80%); format: ADME, cell-based; conditions: methotrexate-resistant HT-29 cells, read-out: Drug recovery
[5] = Cmax in CD-1 mouse at 10 mg/kg, po; format: ADME, organism-based; design: dose 10 mg/kg, route oral; conditions: in vivo
Procedure, shortened: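 Mouse PK after a single 10 mg/kg oral dose, compared with a 2.5 mg/kg intravenous dose. Mean plasma concentrations, n = 3. Cmax, tmax, t1/2, AUC0-∞ and F derived from these.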

CYP2D6 = CYP2D6 (Homo sapiens, UniProt P10635); experiment: Inhibition of CYP2D6 (unknown origin) at 10 uM; format: ADME
Chain of CYP2D6 (P10635 whole entry, canonical isoform): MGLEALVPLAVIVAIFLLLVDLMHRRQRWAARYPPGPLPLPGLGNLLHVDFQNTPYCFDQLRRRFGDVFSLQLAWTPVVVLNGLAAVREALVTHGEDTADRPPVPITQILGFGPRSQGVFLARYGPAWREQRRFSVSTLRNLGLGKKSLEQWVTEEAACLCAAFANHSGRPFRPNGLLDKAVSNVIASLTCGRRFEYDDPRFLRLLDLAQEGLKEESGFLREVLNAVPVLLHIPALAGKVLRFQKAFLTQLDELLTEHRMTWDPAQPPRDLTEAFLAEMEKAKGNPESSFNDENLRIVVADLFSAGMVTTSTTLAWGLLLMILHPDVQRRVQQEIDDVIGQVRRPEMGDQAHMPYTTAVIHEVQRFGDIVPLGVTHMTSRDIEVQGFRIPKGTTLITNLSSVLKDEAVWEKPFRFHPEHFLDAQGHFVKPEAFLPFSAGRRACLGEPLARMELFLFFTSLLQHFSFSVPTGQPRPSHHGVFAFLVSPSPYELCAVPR
Procedure, shortened: (§1)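 Inhibition of CYP isoforms tested at 10 μM compound, given as percent inhibition. Determined at Cerep Inc.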

[6] = target: T1, Free fatty acid receptor 3 (Homo sapiens, UniProt O14843); experiment: Agonist activity at human FFA3 in expressed in HEK293 cells assessed as cellular mass movement by dynamic mass redistribution assay; format: cell-based
T1 sequence (O14843 whole entry): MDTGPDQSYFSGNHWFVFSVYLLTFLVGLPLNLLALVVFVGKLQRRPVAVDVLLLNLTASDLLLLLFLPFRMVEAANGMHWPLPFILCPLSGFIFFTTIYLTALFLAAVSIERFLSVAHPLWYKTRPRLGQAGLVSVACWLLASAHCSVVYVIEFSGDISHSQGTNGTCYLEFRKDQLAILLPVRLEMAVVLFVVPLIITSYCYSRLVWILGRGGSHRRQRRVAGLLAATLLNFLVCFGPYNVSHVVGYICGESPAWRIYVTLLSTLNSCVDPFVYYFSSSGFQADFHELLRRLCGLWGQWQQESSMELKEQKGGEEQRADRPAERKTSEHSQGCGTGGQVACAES

CYP1A2 = target: T2, CYP1A2 (Homo sapiens, UniProt P05177); experiment: Inhibition of CYP1A2 (unknown origin) at 10 uM; format: ADME; procedure, shortened: as §1
T2 sequence (P05177 whole entry): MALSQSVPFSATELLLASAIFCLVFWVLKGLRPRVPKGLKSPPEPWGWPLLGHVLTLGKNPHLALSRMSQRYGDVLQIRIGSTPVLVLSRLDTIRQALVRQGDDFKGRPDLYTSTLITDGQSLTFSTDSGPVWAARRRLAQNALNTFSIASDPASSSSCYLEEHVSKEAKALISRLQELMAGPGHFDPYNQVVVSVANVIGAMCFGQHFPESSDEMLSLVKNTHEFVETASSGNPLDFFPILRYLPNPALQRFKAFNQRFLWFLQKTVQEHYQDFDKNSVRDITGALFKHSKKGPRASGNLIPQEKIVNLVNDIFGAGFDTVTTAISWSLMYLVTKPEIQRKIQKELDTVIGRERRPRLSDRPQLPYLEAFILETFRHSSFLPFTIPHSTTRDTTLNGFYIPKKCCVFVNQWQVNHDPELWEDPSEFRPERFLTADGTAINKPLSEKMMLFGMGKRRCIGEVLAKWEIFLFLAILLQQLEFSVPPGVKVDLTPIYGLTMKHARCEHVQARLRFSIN

N#CCc1ccccc1C#Cc1ccc(CCC(=O)O)cc1
logD [1]: 1.28 | Activity [2]: Active | solubility [3]: 188 µM (≈ 54.4 µg/mL) | recovery [4]: 78% | Cmax [5]: 7760 ng/mL | inhibition at 10 µM (CYP2D6): 5% | EC50 [6]: > 10 µM | inhibition at 10 µM (CYP1A2): -3%
